Laboratory results reported in ChEMBL document CHEMBL1152304, “Alteration of the bis-tetrahydrofuran core stereochemistries in asimicin can affect the cytotoxicity” (J Med Chem, 2008).

Experiments:
[1] = Cytotoxicity against human CFU-GM cells at 0.3 ug by disk diffusion assay; type: functional
Procedure, shortened: (§1)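 15 µL of sample dried overnight on 6.5 mm filter disk. Disk placed near edge of 60 mm dish of cells plated in soft agar, incubated 7-10 days. Zone of inhibition measured from disk edge to start of normal-sized colony formation, disk diameter taken as 200 units. Overly toxic samples diluted 1:4 or 1:10 and retested.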

MC-38 [2] = test: Cytotoxicity against mouse Colon 38 cells at 30 ug by disk diffusion assay; type: functional; procedure, shortened: as §1
L1210 [3] = test: Cytotoxicity against mouse L1210 cells at 0.3 ug by disk diffusion assay; type: functional; procedure, shortened: as §1
L1210 [4] = test: Cytotoxicity against mouse L1210 cells at 3 ug by disk diffusion assay; type: functional; procedure, shortened: as §1
[5] = Cytotoxicity against human H125M cells at 30 ug by disk diffusion assay; type: functional; procedure, shortened: as §1
HCT-116 [6] = test: Cytotoxicity against human HCT116 cells at 30 ug by disk diffusion assay; type: functional; procedure, shortened: as §1
[7] = Cytotoxicity against human CFU-GM cells at 3 ug by disk diffusion assay; type: functional; procedure, shortened: as §1
MC-38 [8] = test: Cytotoxicity against mouse Colon 38 cells at 0.3 ug by disk diffusion assay; type: functional; procedure, shortened: as §1
[9] = Inhibition of bovine heart mitochondrial complex1 activity; design: species or system Bos taurus
Procedure, shortened: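 Bovine heart submitochondrial particles, 15 µg/mL, in 0.25 M sucrose, 1 mM MgCl2, 50 mM phosphate pH 7.5. Inhibitor added at various concentrations and equilibrated 5 min. Reaction started with 150 µM NADH and followed spectrophotometrically at 340 nm. IC50 derived.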

[10] = Cytotoxicity against human CFU-GM cells at 30 ug by disk diffusion assay; type: functional; procedure, shortened: as §1
MC-38 [11] = test: Cytotoxicity against mouse Colon 38 cells at 3 ug by disk diffusion assay; type: functional; procedure, shortened: as §1
L1210 [12] = test: Cytotoxicity against mouse L1210 cells at 30 ug by disk diffusion assay; type: functional; procedure, shortened: as §1
CCRF-CEM [13] = test: Cytotoxicity against human CEM cells at 30 ug by disk diffusion assay; type: functional; procedure, shortened: as §1
L1210 [14] = test: Cytotoxicity against mouse L1210 cells at 3.75 ug by disk diffusion assay; type: functional; procedure, shortened: as §1
[15] = Cytotoxicity against human CFU-GM cells at 3.75 ug by disk diffusion assay; type: functional; procedure, shortened: as §1
[16] = Cytotoxicity against human H125M cells at 60 ug by disk diffusion assay; type: functional; procedure, shortened: as §1
CCRF-CEM [17] = test: Cytotoxicity against human CEM cells at 60 ug by disk diffusion assay; type: functional; procedure, shortened: as §1
[18] = Cytotoxicity against human CFU-GM cells at 60 ug by disk diffusion assay; type: functional; procedure, shortened: as §1
[19] = Cytotoxicity against human CFU-GM cells at 15 ug by disk diffusion assay; type: functional; procedure, shortened: as §1
MC-38 [20] = test: Cytotoxicity against mouse Colon 38 cells at 15 ug by disk diffusion assay; type: functional; procedure, shortened: as §1
L1210 [21] = test: Cytotoxicity against mouse L1210 cells at 60 ug by disk diffusion assay; type: functional; procedure, shortened: as §1
MC-38 [22] = test: Cytotoxicity against mouse Colon 38 cells at 60 ug by disk diffusion assay; type: functional; procedure, shortened: as §1
L1210 [23] = test: Cytotoxicity against mouse L1210 cells at 15 ug by disk diffusion assay; type: functional; procedure, shortened: as §1
HCT-116 [24] = test: Cytotoxicity against human HCT116 cells at 60 ug by disk diffusion assay; type: functional; procedure, shortened: as §1
HCT-116 [25] = test: Cytotoxicity against human HCT116 cells; type: functional, cell-based
MC-38 [26] = test: Cytotoxicity against mouse Colon 38 cells at 3.75 ug by disk diffusion assay; type: functional; procedure, shortened: as §1
HCT-116 [27] = test: Cytotoxicity against human HCT116 cells assessed as surviving fraction at 0.1 ug/ml after 24 hrs; type: functional
Procedure, shortened: (§2)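 HCT-116 cells exposed to drug at 0.001-10 µg/mL for 2 h, 24 h or continuously (168 h). Surviving clonogenic cells counted. 90% kill (S10) used as comparison point.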

HCT-116 [28] = test: Cytotoxicity against human HCT116 cells assessed as surviving fraction at 10 ug/ml after 24 hrs; type: functional; procedure, shortened: as §2
HCT-116 [29] = test: Cytotoxicity against human HCT116 cells assessed as surviving fraction at 0.1 ug/ml after 168 hrs; type: functional; procedure, shortened: as §2
CCRF-CEM [30] = test: Cytotoxicity against human CEM cells at 15 ug by disk diffusion assay; type: functional; procedure, shortened: as §1
[31] = Cytotoxicity against human CFU-GM cells at 0.94 ug by disk diffusion assay; type: functional; procedure, shortened: as §1
L1210 [32] = test: Cytotoxicity against mouse L1210 cells at 0.94 ug by disk diffusion assay; type: functional; procedure, shortened: as §1
HCT-116 [33] = test: Cytotoxicity against human HCT116 cells assessed as surviving fraction at 10 ug/ml after 168 hrs; type: functional; procedure, shortened: as §2
HCT-116 [34] = test: Cytotoxicity against human HCT116 cells assessed as surviving fraction at 0.001 ug/ml after 168 hrs; type: functional; procedure, shortened: as §2
HCT-116 [35] = test: Cytotoxicity against human HCT116 cells assessed as surviving fraction at 0.001 ug/ml after 2 hrs; type: functional; procedure, shortened: as §2
HCT-116 [36] = test: Cytotoxicity against human HCT116 cells assessed as surviving fraction at 0.0001 ug/ml after 24 hrs; type: functional
HCT-116 [37] = test: Cytotoxicity against human HCT116 cells assessed as surviving fraction at 0.01 ug/ml after 168 hrs; type: functional; procedure, shortened: as §2
HCT-116 [38] = test: Cytotoxicity against human HCT116 cells assessed as surviving fraction at 0.0001 ug/ml after 2 hrs; type: functional
HCT-116 [39] = test: Cytotoxicity against human HCT116 cells assessed as surviving fraction at 0.01 ug/ml after 2 hrs; type: functional; procedure, shortened: as §2
MC-38 [40] = test: Cytotoxicity against mouse Colon 38 cells at 0.94 ug by disk diffusion assay; type: functional; procedure, shortened: as §1
HCT-116 [41] = test: Cytotoxicity against human HCT116 cells assessed as surviving fraction at 1 ug/ml after 168 hrs; type: functional; procedure, shortened: as §2
HCT-116 [42] = test: Cytotoxicity against human HCT116 cells assessed as surviving fraction at 10 ug/ml after 2 hrs; type: functional; procedure, shortened: as §2
HCT-116 [43] = test: Cytotoxicity against human HCT116 cells assessed as surviving fraction at 0.001 ug/ml after 24 hrs; type: functional; procedure, shortened: as §2
HCT-116 [44] = test: Cytotoxicity against human HCT116 cells assessed as surviving fraction at 0.01 ug/ml after 24 hrs; type: functional; procedure, shortened: as §2
HCT-116 [45] = test: Cytotoxicity against human HCT116 cells assessed as surviving fraction at 1 ug/ml after 2 hrs; type: functional; procedure, shortened: as §2
HCT-116 [46] = test: Cytotoxicity against human HCT116 cells assessed as surviving fraction at 0.1 ug/ml after 2 hrs; type: functional; procedure, shortened: as §2
HCT-116 [47] = test: Cytotoxicity against human HCT116 cells at 15 ug by disk diffusion assay; type: functional; procedure, shortened: as §1
[48] = Cytotoxicity against human H125M cells at 15 ug by disk diffusion assay; type: functional; procedure, shortened: as §1
HCT-116 [49] = test: Cytotoxicity against human HCT116 cells assessed as surviving fraction at 0.0001 ug/ml after 168 hrs; type: functional
HCT-116 [50] = test: Cytotoxicity against human HCT116 cells assessed as surviving fraction at 1 ug/ml after 24 hrs; type: functional; procedure, shortened: as §2

CCCCCCCCCC[C@@H](O)[C@@H]1CC[C@@H]([C@@H]2CC[C@H]([C@H](O)CCCCCCCCCC[C@@H](O)CC3=C[C@H](C)OC3=O)O2)O1
inhibition zone (IZ) [1]: 500 Zone units
inhibition zone (IZ) (MC-38 [2]): 750 Zone units
inhibition zone (IZ) (L1210 [3]): 50 Zone units
inhibition zone (IZ) (L1210 [4]): 150 Zone units
inhibition zone (IZ) [5]: 600 Zone units
inhibition zone (IZ) (HCT-116 [6]): 600 Zone units
inhibition zone (IZ) [7]: 550 Zone units
inhibition zone (IZ) (MC-38 [8]): 500 Zone units
IC50 [9]: 3 nM
inhibition zone (IZ) [10]: 650 Zone units
inhibition zone (IZ) (MC-38 [11]): 750 Zone units
inhibition zone (IZ) (L1210 [12]): 250 Zone units
inhibition zone (IZ) (CCRF-CEM [13]): 200 Zone units

CCCCCCCCCC[C@@H](O)[C@H]1CC[C@@H]([C@@H]2CC[C@H]([C@@H](O)CCCCCCCCCC[C@@H](O)CC3=C[C@H](C)OC3=O)O2)O1
inhibition zone (IZ) (L1210 [14]): 150 Zone units
inhibition zone (IZ) [15]: 100 Zone units
inhibition zone (IZ) [16]: 500 Zone units
inhibition zone (IZ) (CCRF-CEM [17]): 150 Zone units
inhibition zone (IZ) [18]: 350 Zone units
inhibition zone (IZ) [19]: 250 Zone units
inhibition zone (IZ) (MC-38 [20]): 800 Zone units
IC50 [9]: 2.5 nM
inhibition zone (IZ) (L1210 [21]): 200 Zone units
inhibition zone (IZ) (MC-38 [22]): 600 Zone units
inhibition zone (IZ) (L1210 [23]): 300 Zone units
inhibition zone (IZ) (HCT-116 [24]): 550 Zone units
IC50 (HCT-116 [25]): 5.6 nM
inhibition zone (IZ) (MC-38 [26]): 650 Zone units

CCCCCCCCCC[C@@H](O)[C@H]1CC[C@H]([C@H]2CC[C@H]([C@@H](O)CCCCCCCCCC[C@@H](O)CC3=C[C@H](C)OC3=O)O2)O1
inhibition zone (IZ) (L1210 [14]): 50 Zone units
inhibition zone (IZ) [15]: 0 Zone units
inhibition zone (IZ) [16]: 250 Zone units
inhibition zone (IZ) (CCRF-CEM [17]): 100 Zone units
inhibition zone (IZ) [18]: 600 Zone units
inhibition zone (IZ) [19]: 100 Zone units
inhibition zone (IZ) (MC-38 [20]): 750 Zone units
IC50 [9]: 3.3 nM
inhibition zone (IZ) (L1210 [21]): 400 Zone units
inhibition zone (IZ) (MC-38 [22]): 800 Zone units
inhibition zone (IZ) (L1210 [23]): 400 Zone units
inhibition zone (IZ) (HCT-116 [24]): 600 Zone units
IC50 (HCT-116 [25]): 27 nM
inhibition zone (IZ) (MC-38 [26]): 650 Zone units

CCCCCCCCCCC(O)C1CCC(C2CCC(C(O)CCCCCCCC[C@H](O)CC3=C[C@@H](C)OC3=O)O2)O1 (stereo partly specified) [ASIMICIN]
Activity (HCT-116 [27]): 0.54
inhibition zone (IZ) (L1210 [14]): 400 Zone units
Activity (HCT-116 [28]): 0.12
inhibition zone (IZ) [15]: 500 Zone units
Activity (HCT-116 [29]): 0.001
inhibition zone (IZ) (CCRF-CEM [30]): 200 Zone units
inhibition zone (IZ) [31]: 0 Zone units
inhibition zone (IZ) (L1210 [32]): 150 Zone units
Activity (HCT-116 [33]): 0.001
Activity (HCT-116 [34]): 0.001
Activity (HCT-116 [35]): 0.94
Activity (HCT-116 [36]): 1
Activity (HCT-116 [37]): 0.001
inhibition zone (IZ) [18]: 600 Zone units
Activity (HCT-116 [38]): 0.97
Activity (HCT-116 [39]): 0.8
inhibition zone (IZ) [19]: 300 Zone units
inhibition zone (IZ) (MC-38 [40]): 650 Zone units
inhibition zone (IZ) (MC-38 [20]): 900 Zone units
IC50 [9]: 1.2 nM
Activity (HCT-116 [41]): 0.001
inhibition zone (IZ) (L1210 [21]): 600 Zone units
inhibition zone (IZ) (MC-38 [22]): 800 Zone units
Activity (HCT-116 [42]): 0.66
Activity (HCT-116 [43]): 0.88
Activity (HCT-116 [44]): 0.73
Activity (HCT-116 [45]): 0.8
Activity (HCT-116 [46]): 0.98
inhibition zone (IZ) (L1210 [23]): 200 Zone units
inhibition zone (IZ) (HCT-116 [47]): 600 Zone units
IC50 (HCT-116 [25]): 0.51 nM
inhibition zone (IZ) [48]: 300 Zone units
Activity (HCT-116 [49]): 0.66
inhibition zone (IZ) (MC-38 [26]): 950 Zone units
Activity (HCT-116 [50]): 0.48
